Holding throughout (type): functional
The test system of experiment [1] is Rattus norvegicus. As to the kind of experiment: Anti-passive cutaneous anaphylaxis activity in rat (intravenous administration). The settings on record: read-out: ID50 (the source's name). The method, boiled down:
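Male Sprague-Dawley rats (8 weeks, ~280 g) were sensitized passively. Antiserum was raised with egg albumin im plus killed B. pertussis ip, and diluted fourfold. Four 0.05-mL intradermal dorsal injections were given, with a 72-h latency. Challenge was iv with 5 mg egg albumin plus 10 mg Evans blue in 1 mL saline. Drug in saline or PEG 400 was given iv immediately before challenge. Dye leakage area was read at 30 min. ID50 came from a least-squares log dose–area fit.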

Experiment [2] relates to Rattus norvegicus. In words: Compound was evaluated for anti passive cutaneous anaphylaxis activity in nonfasted rat, administered through intravenous route. The settings on record: oral, in the assay text read “oral” for “intravenous”, read-out: ID50 (the source's name).
Experiment [3] has as its system Rattus norvegicus. In words: Compound was evaluated for anti passive cutaneous anaphylaxis activity in fasted rats administered oral route. The conditions noted are these: read-out: ID50 (the source's name). The method, boiled down:
(§1)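 Homologous rat PCA in male Sprague-Dawley rats (8 weeks, ~280 g). Skin sites received 72 h of exposure to fourfold-diluted egg albumin antiserum. Drug was suspended in 5% gum arabic and given orally 5 min before iv challenge with egg albumin and Evans blue. Rats were bled 30 min later and dye leakage area (mm2) was measured. ID50 came from least-squares log dose regression, with Fieller fiducial limits.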

For experiment [4], the system named is Rattus norvegicus. As to the kind of experiment: Compound was evaluated for anti passive cutaneous anaphylaxis activity in nonfasted rats administered oral route. The conditions noted are these: read-out: ID50 (the source's name). The method, boiled down:
as §1

Experiment [5] concerns Rattus norvegicus. In words: Compound was evaluated for anti passive cutaneous anaphylaxis activity in fasted rat, administered through intravenous route. The conditions noted are these: oral, in the assay text read “oral” for “intravenous”, read-out: ID50 (the source's name).

`CNc1nc2oc3ccc(C(C)C)cc3c(=O)c2cc1C(=O)O`: in the experiment with Rattus norvegicus [1], the ED50 is 0.39 mg/kg. With `CCc1ccc2oc3nc(N)c(C(=O)O)cc3c(=O)c2c1`, the ED50 with Rattus norvegicus [1] amounted to 0.14 mg/kg; in the experiment on Rattus norvegicus [2] it was 5.4 mg/kg. Regarding `O=C(O)c1cnc2oc3ccccc3c(=O)c2c1`, in the experiment on Rattus norvegicus [1], the ED50 was found to be 0.63 mg/kg. Still for that read-out and setting: for `O=c1c2ccccc2oc2ncc(-c3nn[nH]n3)cc12` the value was 0.44 mg/kg; for `Cc1ccc2oc3nc(O)c(C(=O)O)cc3c(=O)c2c1`, 0.1 mg/kg.

Turning to `CCONc1nc2oc3ccc(C(C)C)cc3c(=O)c2cc1C(=O)O`, the ED50 with Rattus norvegicus [1] is 0.014 mg/kg. On to `CONc1nc2oc3ccc(C(C)C)cc3c(=O)c2cc1C(=O)O`, for which the ED50 was 0.0076 mg/kg in the experiment with Rattus norvegicus [1], 0.59 mg/kg in the experiment with Rattus norvegicus [3] and 4.6 mg/kg in the experiment with Rattus norvegicus [4]. Turning to `CCc1ccc2oc3nc(C)c(C(=O)O)cc3c(=O)c2c1`, the ED50 in the experiment with Rattus norvegicus [1] came out at 0.73 mg/kg. The same measure, in the same setting: for `CCc1ccc(O)c(C(=O)c2cc(C(=O)O)c(C)nc2O)c1` the value was over 20 mg/kg; for `CCc1ccc2oc3nc(OC)c(C(=O)O)cc3c(=O)c2c1`, 0.5 mg/kg.

Consider `COc1ccc2oc3nc(O)c(C(=O)O)cc3c(=O)c2c1`, for which the ED50 in the experiment on Rattus norvegicus [1] amounted to 0.042 mg/kg. Same read-out and setting: for `CC(C)c1ccc2oc3nc(O)c(C(=O)O)cc3c(=O)c2c1` the value was 0.02 mg/kg; for `O=C(O)c1cc2c(=O)c3ccccc3oc2nc1O`, 0.62 mg/kg; for `CCc1ccc2oc3nc(O)c(C(=O)O)cc3c(=O)c2c1`, 0.041 mg/kg. For `CC(C)(C)c1ccc2oc3ncc(-c4nn[nH]n4)cc3c(=O)c2c1`, the ED50 with Rattus norvegicus [1] is 0.047 mg/kg; with Rattus norvegicus [4] it was 6 mg/kg. The matching figures for `CCc1ccc2oc3ncc(-c4nn[nH]n4)cc3c(=O)c2c1`: 0.11 mg/kg and 6.4 mg/kg.

`CC(C)c1ccc2oc3ncc(C(=O)O)cc3c(=O)c2c1`: the ED50 in the experiment with Rattus norvegicus [1] was 0.059 mg/kg; with Rattus norvegicus [4] it was 1.2 mg/kg.

Consider `Cc1cc(C)c2oc3ncc(-c4nn[nH]n4)cc3c(=O)c2c1`, for which the ED50 with Rattus norvegicus [1] turned out to be 0.31 mg/kg. Same read-out and setting: the figure for `CC(C)c1ccc2oc3nc(N)c(-c4nn[nH]n4)cc3c(=O)c2c1` is 0.064 mg/kg; for `CONc1nc2oc3ccc(C(C)C)cc3c(=O)c2cc1-c1nn[nH]n1` it is 0.19 mg/kg. As for `CCCCONc1nc2oc3ccc(C(C)C)cc3c(=O)c2cc1C(=O)O`, the ED50 was determined as 0.028 mg/kg in the experiment with Rattus norvegicus [1] and 3.5 mg/kg in the experiment with Rattus norvegicus [4]. `COc1cccc2c(=O)c3cc(C(=O)O)c(O)nc3oc12`: the ED50 in the experiment on Rattus norvegicus [1] was determined as 0.1 mg/kg. The same measure, in the same setting: for `COc1cccc2c(=O)c3cc(C(=O)O)c(N)nc3oc12` the value was 0.45 mg/kg. On the same count and under the same terms, the figure for `Cc1cc(C)c2oc3nc(O)c(C(=O)O)cc3c(=O)c2c1` is 0.12 mg/kg. On the same count and under the same terms, for `O=c1c2cc(-c3nn[nH]n3)cnc2oc2ccc3ccccc3c12` the value was 0.84 mg/kg. Take `CC(C)c1ccc2oc3nc(NO)c(C(=O)O)cc3c(=O)c2c1`: the values for the ED50 with Rattus norvegicus [1] and in the experiment with Rattus norvegicus [4] were 0.018 mg/kg and 1 mg/kg, respectively.

As to `CC(C)c1ccc2oc3ncc(-c4nn[nH]n4)cc3c(=O)c2c1`, the ED50 was determined as 0.0096 mg/kg in the experiment on Rattus norvegicus [1], 0.034 mg/kg in the experiment with Rattus norvegicus [3] and 0.46 mg/kg in the experiment with Rattus norvegicus [4]. `CCCCc1ccc2oc3nc(N)c(C(=O)O)cc3c(=O)c2c1`: the ED50 in the experiment with Rattus norvegicus [1] was determined as 1.1 mg/kg. Regarding `CCc1ccc2oc3ncc(C(=O)O)cc3c(=O)c2c1`, the values for the ED50 in the experiment with Rattus norvegicus [1], with Rattus norvegicus [5] and with Rattus norvegicus [2] were 0.034 mg/kg, 0.18 mg/kg and 0.95 mg/kg, respectively. For `CC(C)c1ccc2oc3nc(N)c(C(=O)O)cc3c(=O)c2c1` [AMLEXANOX], the ED50 in the experiment on Rattus norvegicus [1] was 0.032 mg/kg; in the experiment with Rattus norvegicus [3] it was 0.73 mg/kg; in the experiment with Rattus norvegicus [4], 6.1 mg/kg. In the case of `O=C([O-])c1cc(=O)c2c(OCC(O)COc3cccc4oc(C(=O)[O-])cc(=O)c34)cccc2o1.[Na+].[Na+]` [CROMOLYN SODIUM], the ED50 in the experiment on Rattus norvegicus [1] turned out to be 1.4 mg/kg.
